The values that follow come from ChEMBL document CHEMBL3045256, “Design, synthesis, structure, and acaricidal/insecticidal activity of novel spirocyclic tetronic acid derivatives containing an oxalyl moiety” (2011).

Usually mortality stands for the percentage killed.

Molecules are shown by their SMILES.

Type in all cases: functional
Assay [1] concerns Tetranychus cinnabarinus. Nature of the assay: Acaricidal activity against eggs of Tetranychus cinnabarinus (carmine spider mite) in sieva bean leaves assessed as mortality at 5 mg/kg at 25 +/-1 degC treated for 3 secs measured after 4 days. The settings on record: 96 h.
The test system of assay [2] is Helicoverpa armigera. Nature of the assay: Stomach toxicity against third-instar larval stage of Helicoverpa armigerain compound-pretreated corn leaves assessed as mortality at 600 mg/kg at 25 +/-1 degC after 4 days by leaf-dip method. Summed up: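 Leaf-dip assay on cotton bollworm. Corn leaves were dipped in test solution and air-dried. The treated pieces were placed individually into 24-hole boxes. Run at 25 ± 1 °C.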

The test system of assay [3] is Tetranychus cinnabarinus. Nature of the assay: Acaricidal activity against larvae of Tetranychus cinnabarinus (carmine spider mite) in sieva bean leaves assessed as mortality at 5 mg/kg at 25 +/-1 degC treated for 3 secs measured after 4 days. The settings on record: 96 h.
Assay [4] relates to Mythimna separata. Briefly: Stomach toxicity against fourth-instar larval stage of Mythimna separata (Oriental armyworm) in compound-pretreated corn leaves assessed as mortality at 600 mg/kg at 25 +/-1 degC after 4 days. Summed up:
(§1)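 Foliar application to oriental armyworm. Single corn leaves were laid on moistened filter paper in Petri dishes. Bioassays were run at 25 ± 1 °C.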

The subject of assay [5] is Ostrinia nubilalis. Nature of the assay: Stomach toxicity against third-instar larval stage of Ostrinia nubilalis (European corn borer) in corn leaves assessed as mortality at 600 mg/kg at 25 +/-1 degC treated for 3-5 secs before larval infestation after 4 days by leaf-dip method. The settings on record: 96 h. Summed up: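 Corn leaf disks (about 5 cm) were dipped for 3–5 s and air-dried. Each disk was placed in a 7 cm glass vessel with 10 third-instar corn borer larvae. Percentage mortality was scored 4 days after treatment. Controls were acetone-treated leaves. Run at 25 ± 1 °C.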

Assay [6] concerns Tetranychus cinnabarinus. Nature of the assay: Acaricidal activity against larvae of Tetranychus cinnabarinus (carmine spider mite) in sieva bean leaves assessed as mortality at 10 mg/kg at 25 +/-1 degC treated for 3 secs measured after 4 days. The settings on record: 96 h.
For assay [7], the system named is Mythimna separata. Briefly: Stomach toxicity against fourth-instar larval stage of Mythimna separata (Oriental armyworm) in compound-pretreated corn leaves assessed as mortality at 50 mg/kg at 25 +/-1 degC after 4 days. Summed up: as §1
The test system of assay [8] is Tetranychus cinnabarinus. Briefly: Acaricidal activity against larvae of Tetranychus cinnabarinus (carmine spider mite) in sieva bean leaves assessed as mortality at 0.5 mg/kg at 25 +/-1 degC treated for 3 secs measured after 4 days. The note with it: 96 h.
Assay [9] has as its system Tetranychus cinnabarinus. Briefly: Acaricidal activity against larvae of Tetranychus cinnabarinus (carmine spider mite) in sieva bean leaves assessed as mortality at 2.5 mg/kg at 25 +/-1 degC treated for 3 secs measured after 4 days. The settings on record: 96 h.
In assay [10] the test system is Tetranychus cinnabarinus. Nature of the assay: Acaricidal activity against eggs of Tetranychus cinnabarinus (carmine spider mite) in sieva bean leaves assessed as mortality at 0.5 mg/kg at 25 +/-1 degC treated for 3 secs measured after 4 days. The settings on record: 96 h.
Assay [11] relates to Tetranychus cinnabarinus. Nature of the assay: Acaricidal activity against eggs of Tetranychus cinnabarinus (carmine spider mite) in sieva bean leaves assessed as mortality at 2.5 mg/kg at 25 +/-1 degC treated for 3 secs measured after 4 days. The note with it: 96 h.
The test system of assay [12] is Tetranychus cinnabarinus. Nature of the assay: Acaricidal activity against eggs of Tetranychus cinnabarinus (carmine spider mite) in sieva bean leaves assessed as mortality at 1 mg/kg at 25 +/-1 degC treated for 3 secs measured after 4 days. The settings on record: 96 h.
Assay [13] concerns Mythimna separata. Nature of the assay: Stomach toxicity against fourth-instar larval stage of Mythimna separata (Oriental armyworm) in compound-pretreated corn leaves assessed as mortality at 100 mg/kg at 25 +/-1 degC after 4 days. Summed up: as §1
Assay [14] has as its system Plutella xylostella. Briefly: Stomach toxicity against third-instar larval stage of Plutella xylostella (diamondback moth) in cabbage leaves assessed as mortality at 200 mg/kg at 25 +/-1 degC treated for 3 secs before larval infestation after 4 days by leaf-dip method. The settings on record: 96 h. Summed up:
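Cabbage leaf disks (6 cm × 2 cm) were dipped in test solution for 3 s and air-dried. Each disk was placed in a glass tube and given seven third-instar diamondback moth larvae. Percentage mortality was scored after 4 days. Controls were water and dimethylformamide. Each treatment was done three times at 25 ± 1 °C.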

In assay [15] the test system is Tetranychus cinnabarinus. Nature of the assay: Acaricidal activity against larvae of Tetranychus cinnabarinus (carmine spider mite) in sieva bean leaves assessed as mortality at 1 mg/kg at 25 +/-1 degC treated for 3 secs measured after 4 days. The note with it: 96 h.
In assay [16] the test system is Tetranychus cinnabarinus. Briefly: Acaricidal activity against eggs of Tetranychus cinnabarinus (carmine spider mite) in sieva bean leaves assessed as mortality at 0.25 mg/kg at 25 +/-1 degC treated for 3 secs measured after 4 days. The settings on record: 96 h.

`C#CCOC(=O)C(=O)OC1=C(c2c(C)cc(C)cc2C)C(=O)OC12CCCC2`: the mortality at 5 mg/kg in assay [1] was 30%; in [3], 0%. Also, the values for the mortality at 600 mg/kg in [2], in [4] and in assay [5] were 20%, 50% and 70%, respectively. Besides, the mortality at 10 mg/kg in [6] worked out at 30%.

For `Cc1cc(C)c(C2=C(OC(=O)C(=O)Oc3ccccc3)C3(CCCC3)OC2=O)c(C)c1`, the mortality at 50 mg/kg in assay [7] came to 0%. Also, the mortality at 0.5 mg/kg in assay [8] came to 20%; in assay [10], 50%. In addition, the mortality at 2.5 mg/kg in assay [9] turned out to be 80%; in [11] it was 100%. The results for the mortality at 5 mg/kg in assay [1] and in assay [3] were 100% and 90%, respectively. Besides, the mortality at 600 mg/kg in assay [2] worked out at 20%; in assay [5], 60%. In addition, the mortality at 1 mg/kg was 70% in assay [12] and 50% in assay [15]. Also, the mortality at 100 mg/kg in assay [13] is 100%. Further, in [14], the mortality at 200 mg/kg stood at 60%. Moreover, in assay [6], the mortality at 10 mg/kg is 100%.

Take `Cc1cc(C)c(C2=C(OC(=O)C(=O)Oc3ccc(Cl)cc3)C3(CCCC3)OC2=O)c(C)c1`: the mortality at 0.5 mg/kg amounted to 0% in [8] and 80% in [10]. Besides, the results for the mortality at 2.5 mg/kg in [9] and in [11] were 70% and 100%, respectively. For the same compound, the figures for the mortality at 5 mg/kg in assay [1] and in [3] were 100% and 90%, respectively. Further, the mortality at 600 mg/kg in [2] came to 30%; in [4], 70%; in [5] it was 50%. Also, the figures for the mortality at 1 mg/kg in assay [12] and in [15] were 90% and 60%, respectively. For the same compound, in assay [16], the mortality at 0.25 mg/kg came to 60%. For the same compound, in [6], the mortality at 10 mg/kg came out at 100%.

Regarding `Cc1cc(C)c(C2=C(OC(=O)C(=O)Oc3ccc(C(C)(C)C)cc3)C3(CCCC3)OC2=O)c(C)c1`, the mortality at 0.5 mg/kg in assay [8] was found to be 40%. The mortality at 2.5 mg/kg in [9] is 90%; in assay [11], 70%. Further, the mortality at 5 mg/kg in assay [1] and in assay [3] was 90% in each case. Besides, the figures for the mortality at 600 mg/kg in assay [2], in assay [4] and in [5] were 10%, 80% and 10%, respectively. Moreover, the results for the mortality at 1 mg/kg in assay [12] and in assay [15] were 50% and 60%, respectively. The mortality at 10 mg/kg in assay [6] is 100%.

As to `CCN(CC)C(=O)C(=O)OC1=C(c2c(C)cc(C)cc2C)C(=O)OC12CCCC2`, the mortality at 50 mg/kg in assay [7] came to 40%. The figures for the mortality at 2.5 mg/kg in assay [9] and in assay [11] were 90% and 100%, respectively. The mortality at 0.5 mg/kg in assay [10] is 0%. The mortality at 5 mg/kg in [1] and in assay [3] was 100% throughout. For the same compound, the values for the mortality at 600 mg/kg in assay [2] and in assay [5] were 20% and 30%, respectively. For the same compound, the results for the mortality at 1 mg/kg in assay [12] and in [15] were 60% and 70%, respectively. Further, in assay [13], the mortality at 100 mg/kg came out at 100%. The mortality at 200 mg/kg in [14] came to 85%. Further, the mortality at 10 mg/kg in assay [6] was 100%.

Consider `Cc1cc(C)c(C2=C(OC(=O)C(=O)N3CCCC3)C3(CCCC3)OC2=O)c(C)c1`, for which the mortality at 5 mg/kg in assay [1] came out at 70%; in assay [3], 0%. Besides, the results for the mortality at 600 mg/kg in assay [2], in assay [4] and in assay [5] were 30%, 40% and 30%, respectively. Also, the mortality at 2.5 mg/kg in [11] amounted to 30%. In assay [6], the mortality at 10 mg/kg came to 40%.
